ChEMBL document CHEMBL5058577, “EUbOPEN Chemogenomics Library 2 (Multiplex)” (2022)

System: HEK-293T
Experiment: Multiplex assay against HEK293T
Format: toxicity, cell-based
Details: human
Summary of the method: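 With compound added, live cells were imaged on a CQ1 microscope at 37°C and 5% CO2; staining with Hoechst33342, BioTracker Green Microtubule Cytoskeleton Dye, MitoTracker Red and Annexin V Alexa Fluor 680 had been done at seeding. The CellPathfinder machine-learning gating scheme split cells into Hoechst high-intensity objects or normal cells, normal cells into healthy, pyknosed or fragmented nuclei, and pyknosed cells into mitotic or apoptotic. The tubulin, mitochondrial-mass and membrane-permeability phenotypes are per cents of healthy-nucleus cells.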

[1] = 12 h, 1 µM, compound concentration 1 uM, replicate 1
[2] = 12 h, 1 µM, compound concentration 1 uM, replicate 2
[3] = 12 h, 10 µM, compound concentration 10 uM, replicate 1
[4] = 12 h, 10 µM, compound concentration 10 uM, replicate 2
[5] = 24 h, 1 µM, compound concentration 1 uM, replicate 1
[6] = 24 h, 1 µM, compound concentration 1 uM, replicate 2
[7] = 24 h, 10 µM, compound concentration 10 uM, replicate 1
[8] = 24 h, 10 µM, compound concentration 10 uM, replicate 2
[9] = 48 h, 1 µM, compound concentration 1 uM, replicate 1
[10] = 48 h, 1 µM, compound concentration 1 uM, replicate 2
[11] = 48 h, 10 µM, compound concentration 10 uM, replicate 1
[12] = 48 h, 10 µM, compound concentration 10 uM, replicate 2

For `CN(C)C/C=C/C(=O)Nc1ccc(C(=O)N2CCCC(Nc3ncc(Cl)c(-c4c[nH]c5ccccc45)n3)C2)cc1` (stereo not given), the “Population Apoptotic (%)” value [1] was 46%, the “Population Fragmented Nuclei (%)” value [1] was 8% and the “Population Healthy Nuclei (%)” value [1] was 55%. The “Population Hoechst High Intensity Objects (%)” value [1] was 30%, the “Population Membrane Permeable-Phenotype (%)” value [1] was 0% and the “Population Mitochondria Different-Phenotype (%)” value [1] was 87%. For the same compound, the “Population Mitotic Cells (%)” value [1] was 53%, the “Population Normal (%)” value [1] was 69% and the “Population Pyknosed Nuclei (%)” value [1] was 35%. The “Population Tubulin-Different-Phenotype (%)” value [1] was 69%, the “Total Cell Count” value [1] was 227 and the “Population Apoptotic (%)” value [2] was 63%. The “Population Fragmented Nuclei (%)” value [2] was 6%, the “Population Healthy Nuclei (%)” value [2] was 64% and the “Population Hoechst High Intensity Objects (%)” value [2] was 23%. The “Population Mitochondria Different-Phenotype (%)” value [2] was 89%, the “Population Mitotic Cells (%)” value [2] was 36% and the “Population Normal (%)” value [2] was 76%. The “Population Pyknosed Nuclei (%)” value [2] was 29%, the “Population Tubulin-Different-Phenotype (%)” value [2] was 70% and the “Total Cell Count” value [2] was 231. The “Population Apoptotic (%)” value [3] was 62%, the “Population Fragmented Nuclei (%)” value [3] was 12% and the “Population Healthy Nuclei (%)” value [3] was 57%. The “Population Hoechst High Intensity Objects (%)” value [3] was 35%, the “Population Membrane Permeable-Phenotype (%)” value [3] was 0% and the “Population Mitochondria Different-Phenotype (%)” value [3] was 95%. The “Population Mitotic Cells (%)” value [3] was 37%, the “Population Normal (%)” value [3] was 64% and the “Population Pyknosed Nuclei (%)” value [3] was 30%. The “Population Tubulin-Different-Phenotype (%)” value [3] was 79%, the “Total Cell Count” value [3] was 269 and the “Population Apoptotic (%)” value [4] was 77%. For the same compound, the “Population Fragmented Nuclei (%)” value [4] was 7%, the “Population Healthy Nuclei (%)” value [4] was 64% and the “Population Hoechst High Intensity Objects (%)” value [4] was 29%. The “Population Mitotic Cells (%)” value [4] was 22%, the “Population Normal (%)” value [4] was 70% and the “Population Pyknosed Nuclei (%)” value [4] was 28%. The “Population Tubulin-Different-Phenotype (%)” value [4] was 81%, the “Total Cell Count” value [4] was 181 and the “Population Apoptotic (%)” value [5] was 72%. For the same compound, the “Population Fragmented Nuclei (%)” value [5] was 15%, the “Population Healthy Nuclei (%)” value [5] was 62% and the “Population Hoechst High Intensity Objects (%)” value [5] was 27%. The “Population Membrane Permeable-Phenotype (%)” value [5] was 0%, the “Population Mitochondria Different-Phenotype (%)” value [5] was 85% and the “Population Mitotic Cells (%)” value [5] was 27%. The “Population Normal (%)” value [5] was 72%, the “Population Pyknosed Nuclei (%)” value [5] was 22% and the “Population Tubulin-Different-Phenotype (%)” value [5] was 74%. The “Total Cell Count” value [5] was 222, the “Population Apoptotic (%)” value [6] was 74% and the “Population Fragmented Nuclei (%)” value [6] was 9%. The “Population Healthy Nuclei (%)” value [6] was 67%, the “Population Hoechst High Intensity Objects (%)” value [6] was 26% and the “Population Mitochondria Different-Phenotype (%)” value [6] was 89%. For the same compound, the “Population Mitotic Cells (%)” value [6] was 25%, the “Population Normal (%)” value [6] was 73% and the “Population Pyknosed Nuclei (%)” value [6] was 23%. The “Population Tubulin-Different-Phenotype (%)” value [6] was 70%, the “Total Cell Count” value [6] was 207 and the “Population Apoptotic (%)” value [7] was 74%. The “Population Fragmented Nuclei (%)” value [7] was 19%, the “Population Healthy Nuclei (%)” value [7] was 55% and the “Population Hoechst High Intensity Objects (%)” value [7] was 49%. For the same compound, the “Population Membrane Permeable-Phenotype (%)” value [7] was 0%, the “Population Mitochondria Different-Phenotype (%)” value [7] was 96% and the “Population Mitotic Cells (%)” value [7] was 25%. For the same compound, the “Population Normal (%)” value [7] was 50%, the “Population Pyknosed Nuclei (%)” value [7] was 24% and the “Population Tubulin-Different-Phenotype (%)” value [7] was 52%. The “Total Cell Count” value [7] was 314, the “Population Apoptotic (%)” value [8] was 88% and the “Population Fragmented Nuclei (%)” value [8] was 10%. For the same compound, the “Population Healthy Nuclei (%)” value [8] was 68%, the “Population Hoechst High Intensity Objects (%)” value [8] was 34% and the “Population Mitochondria Different-Phenotype (%)” value [8] was 98%. For the same compound, the “Population Mitotic Cells (%)” value [8] was 11%, the “Population Normal (%)” value [8] was 65% and the “Population Pyknosed Nuclei (%)” value [8] was 20%. For the same compound, the “Population Tubulin-Different-Phenotype (%)” value [8] was 77%, the “Total Cell Count” value [8] was 197 and the “Population Apoptotic (%)” value [9] was 67%. For the same compound, the “Population Fragmented Nuclei (%)” value [9] was 16%, the “Population Healthy Nuclei (%)” value [9] was 59% and the “Population Hoechst High Intensity Objects (%)” value [9] was 30%. For the same compound, the “Population Membrane Permeable-Phenotype (%)” value [9] was 0%, the “Population Mitochondria Different-Phenotype (%)” value [9] was 79% and the “Population Mitotic Cells (%)” value [9] was 32%. For the same compound, the “Population Normal (%)” value [9] was 69%, the “Population Pyknosed Nuclei (%)” value [9] was 23% and the “Population Tubulin-Different-Phenotype (%)” value [9] was 71%. For the same compound, the “Total Cell Count” value [9] was 239, the “Population Apoptotic (%)” value [10] was 81% and the “Population Fragmented Nuclei (%)” value [10] was 6%. For the same compound, the “Population Healthy Nuclei (%)” value [10] was 65%, the “Population Hoechst High Intensity Objects (%)” value [10] was 26% and the “Population Mitochondria Different-Phenotype (%)” value [10] was 95%. For the same compound, the “Population Mitotic Cells (%)” value [10] was 18%, the “Population Normal (%)” value [10] was 73% and the “Population Pyknosed Nuclei (%)” value [10] was 27%. The “Population Tubulin-Different-Phenotype (%)” value [10] was 74%, the “Total Cell Count” value [10] was 184 and the “Population Apoptotic (%)” value [11] was 55%. The “Population Fragmented Nuclei (%)” value [11] was 62%, the “Population Healthy Nuclei (%)” value [11] was 14% and the “Population Hoechst High Intensity Objects (%)” value [11] was 67%. The “Population Membrane Permeable-Phenotype (%)” value [11] was 0%, the “Population Mitochondria Different-Phenotype (%)” value [11] was 100% and the “Population Mitotic Cells (%)” value [11] was 44%. The “Population Normal (%)” value [11] was 32%, the “Population Pyknosed Nuclei (%)” value [11] was 23% and the “Population Tubulin-Different-Phenotype (%)” value [11] was 23%. For the same compound, the “Total Cell Count” value [11] was 361, the “Population Apoptotic (%)” value [12] was 80% and the “Population Fragmented Nuclei (%)” value [12] was 47%. The “Population Healthy Nuclei (%)” value [12] was 30%, the “Population Hoechst High Intensity Objects (%)” value [12] was 58% and the “Population Mitochondria Different-Phenotype (%)” value [12] was 94%. For the same compound, the “Population Mitotic Cells (%)” value [12] was 20%, the “Population Normal (%)” value [12] was 41% and the “Population Pyknosed Nuclei (%)” value [12] was 21%. The “Population Tubulin-Different-Phenotype (%)” value [12] was 57% and the “Total Cell Count” value [12] was 277.
